From ChEMBL document CHEMBL1212759, “Antifungal activity of colistin against mucorales species in vitro and in a murine model of Rhizopus oryzae pulmonary infection” (Antimicrob Agents Chemother, 2010)
Active and inactive are the calls of the source. No cut-off for these calls is given here.

Assays:
Rhizopus arrhizus [1] = assay: Antimicrobial activity against Rhizopus oryzae assessed as plasma membrane disruption-related ATP release at 32 ug/ml after 30 mins by Cell Titer-Glo luminescent assay; format: functional, organism-based
Method in brief: (§1)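 Spores at 10^7 cells/ml in RPMI 1640 were germinated about 6 h at 37°C. Germlings were resuspended in RPMI with colistin at 8 or 32 μg/ml, or drug-free, and shaken at 37°C. Supernatants taken at 5, 30, 60 and 90 min were assayed for released ATP by CellTiter-Glo luminescence.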

Mucor circinelloides [2] = assay: Antimicrobial activity against Mucor circinelloides isolate 4818 after 24 hrs in RMPI 1640 medium by broth microdilution method; format: functional, organism-based
Method in brief: (§2)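 Colistin was serially diluted from 64 to 0.06 μg/ml in RPMI 1640 with glucamine and without bicarbonate. Fresh spores from 48–72 h YAG plates were added at 0.5 × 10^4 to 4 × 10^4 cells/ml. Plates were incubated 24 h at 37°C. MIC was read visually as the lowest concentration giving 100% growth inhibition.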

Rhizopus homothallicus [3] = assay: Antimicrobial activity against Rhizopus homothallicus isolate 5790 after 24 hrs in yeast nitrogen base complete medium by broth microdilution method; format: functional
Method in brief: (§3)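 Broth microdilution in YNB complete medium with colistin at 128 to 0.12 μg/ml. Freshly collected spores were inoculated at 0.5 × 10^4 to 4 × 10^4 cells/ml and incubated 24 h at 37°C. MIC was read visually as the lowest concentration with complete (100%) growth inhibition.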

Rhizopus arrhizus [4] = assay: Antimicrobial activity against Rhizopus oryzae isolate 4153 after 24 hrs in yeast nitrogen base complete medium by broth microdilution method; format: functional, organism-based; method in brief: as §3
Mucor circinelloides [5] = assay: Antimicrobial activity against Mucor circinelloides isolate 5904 after 24 hrs in yeast nitrogen base complete medium by broth microdilution method; format: functional, organism-based; method in brief: as §3
Rhizopus arrhizus [6] = assay: Antimicrobial activity against Rhizopus oryzae isolate 4153 after 24 hrs in RMPI 1640 medium by broth microdilution method; format: functional, organism-based; method in brief: as §2
Rhizopus arrhizus [7] = assay: Antimicrobial activity against Rhizopus oryzae isolate 3140 after 24 hrs in RMPI 1640 medium by broth microdilution method; format: functional, organism-based; method in brief: as §2
Rhizopus arrhizus [8] = assay: Antimicrobial activity against Rhizopus oryzae isolate 5879 after 24 hrs in RMPI 1640 medium by broth microdilution method; format: functional, organism-based
Method in brief: (§4)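 Broth microdilution in RPMI 1640 with […], without bicarbonate. Colistin was serially diluted 64 to 0.06 μg/ml. Spores came from YAG plates grown 48–72 h at 37°C, were filtered and counted, and were inoculated at 0.5 × 10^4 to 4 × 10^4 cells/ml. Plates were incubated 24 h at 37°C. MIC was read visually as the lowest concentration giving 100% growth inhibition.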

Rhizopus arrhizus [9] = assay: Antimicrobial activity against Rhizopus oryzae isolate 6725 after 24 hrs in yeast nitrogen base complete medium by broth microdilution method; format: functional, organism-based
Method in brief: (§5)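 Microdilution was done in yeast nitrogen base complete medium, with colistin serially diluted 128 to 0.12 μg/ml. Spores were harvested from YAG plates (48–72 h, 37°C), washed, filtered and counted, then added at 0.5 × 10^4 to 4 × 10^4 cells/ml. After 24 h at 37°C, MIC was taken visually as the lowest concentration with complete growth inhibition.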

Rhizopus arrhizus [10] = assay: Antimicrobial activity against Rhizopus oryzae at 32 ug/disk after 24 hrs by disk diffusion method; format: functional, organism-based
Method in brief: (§6)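 Paper disks loaded with 8, 16 or 32 μg colistin were placed on agar plates inoculated with 200 μl of a 10^6 cells/ml R. oryzae spore suspension. After 24 h at 37°C, the diameter of the inhibition zone was measured.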

[11] = test system: Cunninghamella bertholletiae; assay: Antimicrobial activity against Cunninghamella bertholletiae isolate 6694 after 24 hrs in yeast nitrogen base complete medium by broth microdilution method; format: functional, organism-based; method in brief: as §3
Rhizopus arrhizus [12] = assay: Antimicrobial activity against Rhizopus oryzae isolate 4549 after 24 hrs in yeast nitrogen base complete medium by broth microdilution method; format: functional, organism-based; method in brief: as §3
Rhizopus arrhizus [13] = assay: Antimicrobial activity against Rhizopus oryzae assessed as cytoplasmic vacuolar swelling and bleb formation at 32 ug/ml by transmission electron microscopy; format: functional, organism-based
Mucor circinelloides [14] = assay: Antimicrobial activity against Mucor circinelloides isolate 4030 after 24 hrs in RMPI 1640 medium by broth microdilution method; format: functional, organism-based; method in brief: as §2
Rhizopus homothallicus [15] = assay: Antimicrobial activity against Rhizopus homothallicus isolate 5910 after 24 hrs in yeast nitrogen base complete medium by broth microdilution method; format: functional; method in brief: as §3
Rhizopus arrhizus [16] = assay: Antimicrobial activity against Rhizopus oryzae isolate 5496 after 24 hrs in RMPI 1640 medium by broth microdilution method; format: functional, organism-based; method in brief: as §2
[17] = test system: Cunninghamella bertholletiae; assay: Antimicrobial activity against Cunninghamella bertholletiae isolate 6733 after 24 hrs in RMPI 1640 medium by broth microdilution method; format: functional, organism-based; method in brief: as §2
Rhizopus arrhizus [18] = assay: Antimicrobial activity against Rhizopus oryzae at 8 ug/disk after 24 hrs by disk diffusion method; format: functional, organism-based; method in brief: as §6
Rhizopus arrhizus [19] = assay: Antimicrobial activity against Rhizopus oryzae assessed as plasma membrane disruption-related ATP release at 8 ug/ml after 5 mins by Cell Titer-Glo luminescent assay; format: functional, organism-based; method in brief: as §1
Mucor circinelloides [20] = assay: Antimicrobial activity against Mucor circinelloides isolate 4480 after 24 hrs in yeast nitrogen base complete medium by broth microdilution method; format: functional, organism-based; method in brief: as §3
Rhizopus arrhizus [21] = assay: Antimicrobial activity against Rhizopus oryzae isolate 5496 after 24 hrs in yeast nitrogen base complete medium by broth microdilution method; format: functional, organism-based; method in brief: as §3
Rhizopus arrhizus [22] = assay: Antimicrobial activity against Rhizopus oryzae isolate 5799 after 24 hrs in RMPI 1640 medium by broth microdilution method; format: functional, organism-based; method in brief: as §2
Rhizopus arrhizus [23] = assay: Antimicrobial activity against Rhizopus oryzae at 16 ug/disk after 24 hrs by disk diffusion method; format: functional, organism-based; method in brief: as §6
Rhizopus arrhizus [24] = assay: Antimicrobial activity against Rhizopus oryzae isolate 3140 after 24 hrs in yeast nitrogen base complete medium by broth microdilution method; format: functional, organism-based; method in brief: as §3
Rhizopus homothallicus [25] = assay: Antimicrobial activity against Rhizopus homothallicus isolate 5910 after 24 hrs in RMPI 1640 medium by broth microdilution method; format: functional; method in brief: as §2
Mucor circinelloides [26] = assay: Antimicrobial activity against Mucor circinelloides isolate 4030 after 24 hrs in yeast nitrogen base complete medium by broth microdilution method; format: functional, organism-based; method in brief: as §3
Rhizopus arrhizus [27] = assay: Antimicrobial activity against Rhizopus oryzae isolate 5879 after 24 hrs in yeast nitrogen base complete medium by broth microdilution method; format: functional, organism-based; method in brief: as §5
Rhizopus [28] = assay: Antimicrobial activity against Rhizopus sp. isolate 4523 after 24 hrs in RMPI 1640 medium by broth microdilution method; format: functional, organism-based; method in brief: as §4
Rhizopus microsporus = assay: Antimicrobial activity against Rhizopus microsporus isolate 6164 after 24 hrs in yeast nitrogen base complete medium by broth microdilution method; format: functional; method in brief: as §3
Rhizopus [29] = assay: Antimicrobial activity against […] isolate 6254 after 24 hrs in yeast nitrogen base complete medium by broth microdilution method; format: functional, organism-based; method in brief: as §3

COLISTIN
Activity (Rhizopus arrhizus [1]): Active
MFC (Mucor circinelloides [2]): 32 µg/mL
MIC (Mucor circinelloides [2]): 32 µg/mL
MFC (Rhizopus homothallicus [3]): > 128 µg/mL
MIC (Rhizopus homothallicus [3]): 128 µg/mL
MFC (Rhizopus arrhizus [4]): > 128 µg/mL
MIC (Rhizopus arrhizus [4]): 128 µg/mL
MFC (Mucor circinelloides [5]): > 128 µg/mL
MIC (Mucor circinelloides [5]): 128 µg/mL
MFC (Rhizopus arrhizus [6]): 64 µg/mL
MIC (Rhizopus arrhizus [6]): 16 µg/mL
MFC (Rhizopus arrhizus [7]): 32 µg/mL
MIC (Rhizopus arrhizus [7]): 16 µg/mL
MFC (Rhizopus arrhizus [8]): 32 µg/mL
MIC (Rhizopus arrhizus [8]): 32 µg/mL
MFC (Rhizopus arrhizus [9]): > 128 µg/mL
MIC (Rhizopus arrhizus [9]): 128 µg/mL
inhibition zone (IZ) (Rhizopus arrhizus [10]): 21 mm
MFC [11]: > 128 µg/mL
MIC [11]: 128 µg/mL
MFC (Rhizopus arrhizus [12]): > 128 µg/mL
MIC (Rhizopus arrhizus [12]): 128 µg/mL
Activity (Rhizopus arrhizus [13]): Active
MFC (Mucor circinelloides [14]): 64 µg/mL
MIC (Mucor circinelloides [14]): 16 µg/mL
MFC (Rhizopus homothallicus [15]): > 128 µg/mL
MIC (Rhizopus homothallicus [15]): 128 µg/mL
MFC (Rhizopus arrhizus [16]): 32 µg/mL
MIC (Rhizopus arrhizus [16]): 16 µg/mL
MFC [17]: 64 µg/mL
MIC [17]: 32 µg/mL
inhibition zone (IZ) (Rhizopus arrhizus [18]): 18 mm
Activity (Rhizopus arrhizus [19]): Active
MFC (Mucor circinelloides [20]): > 128 µg/mL
MIC (Mucor circinelloides [20]): 128 µg/mL
MFC (Rhizopus arrhizus [21]): > 128 µg/mL
MIC (Rhizopus arrhizus [21]): 128 µg/mL
MFC (Rhizopus arrhizus [22]): 32 µg/mL
MIC (Rhizopus arrhizus [22]): 8 µg/mL
inhibition zone (IZ) (Rhizopus arrhizus [23]): 19 mm
MFC (Rhizopus arrhizus [24]): > 128 µg/mL
MIC (Rhizopus arrhizus [24]): 128 µg/mL
MFC (Rhizopus homothallicus [25]): 32 µg/mL
MIC (Rhizopus homothallicus [25]): 32 µg/mL
MFC (Mucor circinelloides [26]): > 128 µg/mL
MIC (Mucor circinelloides [26]): 128 µg/mL
MFC (Rhizopus arrhizus [27]): > 128 µg/mL
MIC (Rhizopus arrhizus [27]): 128 µg/mL
MFC (Rhizopus [28]): 64 µg/mL
MIC (Rhizopus [28]): 16 µg/mL
MFC (Rhizopus microsporus): > 128 µg/mL
MIC (Rhizopus microsporus): 128 µg/mL
MFC (Rhizopus [29]): > 128 µg/mL
MIC (Rhizopus [29]): 128 µg/mL
